Measurements as given in ChEMBL document CHEMBL1154414, “In vitro and in vivo activities of T-705 against arenavirus and bunyavirus infections” (Antimicrob Agents Chemother, 2007).
Calls of active or inactive are those of the source. The rule behind the calls is not given here.

What was measured:
Punta Toro virus [1] = test: Antiviral activity against 500 PFU Punta Toro virus Adames infected C57BL/6 mouse assessed as inhibition of liver damage at 200 mg/kg, po twice daily administered 4 hrs before viral challenge measured on day 4 of viral infection; assay type: functional, organism-based; set-up: dose 200 mg/kg
Method in brief: (§1)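 Mice were infected with PTV subcutaneously and dosed by oral gavage twice daily (0.4% CMC vehicle). Five animals per group (10 placebo) were sacrificed on day 3 or 4. Livers were scored 0–4 for hepatic icterus, where 0 is normal and 4 is maximal yellow coloration.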

[2] = test system: Respiratory syncytial virus; test: Antiviral activity against Respiratory syncytial virus; assay type: functional, organism-based; settings: human respiratory syncytial virus
Punta Toro virus [3] = test: Antiviral activity against 500 PFU Punta Toro virus Adames infected C57BL/6 mouse assessed as animals with detectable virus level in liver at 50 mg/kg, po twice daily administered 4 hrs before viral challenge measured on day 4 of viral infection; assay type: functional
Method in brief: (§2)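 T-705 was suspended in 0.4% carboxymethylcellulose and given by oral gavage twice daily. Mice were infected subcutaneously with PTV. Five mice per group (10 placebo) were sacrificed on day 3 or 4. Liver homogenate or serum was serially diluted onto triplicate LLC-MK2 monolayers, and CPE was read at 6–8 days. The detection limit was 2.8 log10 CCID50 per 0.1 g liver or 0.1 ml serum.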

Pichinde virus [4] = test: Antiviral activity against Pichinde virus An 4763 infected Syrian golden hamster assessed as mean day of death at 60 mg/kg, po twice daily for 7 days administered 4 hrs before viral-challenge; assay type: functional
Punta Toro virus [5] = test: Antiviral activity against Punta Toro virus Adames infected Syrian golden hamster assessed as mean viral titer per 0.1 g of liver at 60 mg/kg, po twice daily administered 4 hrs before viral challenge measured on day 4 of viral infection; assay type: functional
Pichinde virus [6] = test: Antiviral activity against Pichinde virus An 4763 infected Syrian golden hamster assessed as mean viral titer per 0.1 g of liver at 15 mg/kg, po twice daily for 7 days administered 4 hrs before viral-challenge measured on day 7 of viral infection; assay type: functional
Pichinde virus [7] = test: Antiviral activity against Pichinde virus An 4763 infected Syrian golden hamster assessed as mean viral titer per 0.1 mL of serum at 15 mg/kg, po twice daily for 7 days administered 4 hrs before viral-challenge measured on day 7 of viral infection; assay type: functional
Punta Toro virus [8] = test: Antiviral activity against 500 PFU Punta Toro virus Adames infected C57BL/6 mouse assessed as animals with detectable virus level in liver at 10 mg/kg, po twice daily administered 4 hrs before viral challenge measured on day 3 of viral infection; assay type: functional; method in brief: as §2
Punta Toro virus [9] = test: Antiviral activity against Punta Toro virus Adames infected Syrian golden hamster assessed as mean day of death at 15 mg/kg, po twice daily for 6 days administered 4 hrs before viral challenge; assay type: functional
Punta Toro virus [10] = test: Antiviral activity against 500 PFU Punta Toro virus Adames infected C57BL/6 mouse assessed as animals with detectable virus level in serum at 10 mg/kg, po twice daily administered 24 hrs post viral challenge measured on day 3 of viral infection; assay type: functional; method in brief: as §2
Punta Toro virus [11] = test: Antiviral activity against 500 PFU Punta Toro virus Adames infected C57BL/6 mouse assessed as mean viral titer per 0.1 g of liver at 25 mg/kg, po administered 4 hrs before viral challenge measured on day 4 of viral infection; assay type: functional
Method in brief: (§3)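 Mice were infected subcutaneously with PTV and dosed by oral gavage twice daily; 5 per group (10 placebo) were killed on day 3 or 4. Liver homogenate or serum was serially diluted onto triplicate LLC-MK2 monolayers, and CPE was read 6–8 days later. 50% endpoints gave log10 CCID50 per 0.1 g liver or 0.1 ml serum. Detection range was 2.8–9.5; undetectable samples were assigned <2.8.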

Pichinde virus [12] = test: Antiviral activity against Pichinde virus An 4763 infected Syrian golden hamster assessed as mean serum ALT levels at 30 mg/kg, po twice daily for 7 days administered 4 hrs before viral-challenge measured on day 7 of viral infection; assay type: functional
Punta Toro virus [13] = test: Antiviral activity against 500 PFU Punta Toro virus Adames infected C57BL/6 mouse assessed as mean viral titer per 0.1 mL of serum at 5 mg/kg, po twice daily administered 4 hrs before viral challenge measured on day 3 of viral infection; assay type: functional; method in brief: as §3
Pichinde virus [14] = test: Antiviral activity against Pichinde virus An 4763 infected Syrian golden hamster assessed as inhibition of liver damage at 20 mg/kg, po twice daily for 7 days administered 24 hrs post viral-challenge measured on day 7 of viral infection; assay type: functional, organism-based; set-up: dose 20 mg/kg
La Crosse virus = test: Antiviral activity against La Crosse virus assessed as reduction of 1 log10 unit viral titer yields after 3 to 5 days; assay type: functional
Punta Toro virus [15] = test: Antiviral activity against Punta Toro virus Adames infected Syrian golden hamster assessed as mean viral titer per 0.1 mL of serum at 15 mg/kg, po twice daily administered 4 hrs before viral challenge measured on day 4 of viral infection; assay type: functional
Punta Toro virus [16] = test: Antiviral activity against 500 PFU Punta Toro virus Adames infected C57BL/6 mouse assessed as mean viral titer per 0.1 mL of serum at 25 mg/kg, po twice daily administered 4 hrs before viral challenge measured on day 4 of viral infection; assay type: functional; method in brief: as §3
Punta Toro virus [17] = test: Antiviral activity against Punta Toro virus Adames infected Syrian golden hamster assessed as inhibition of liver damage at 60 mg/kg, po twice daily administered 4 hrs before viral challenge measured on day 4 of viral infection; assay type: functional, organism-based; set-up: dose 60 mg/kg
Punta Toro virus [18] = test: Antiviral activity against 500 PFU Punta Toro virus Adames infected C57BL/6 mouse assessed as animals with detectable virus level in liver at 75 mg/kg, po twice daily administered 4 hrs before viral challenge measured on day 4 of viral infection; assay type: functional; method in brief: as §2
Punta Toro virus [19] = test: Antiviral activity against 500 PFU Punta Toro virus Adames infected C57BL/6 mouse assessed as inhibition of liver damage at 75 mg/kg/day, po twice daily administered 4 hrs before viral challenge measured on day 3 of viral infection; assay type: functional, organism-based; method in brief: as §1
Pichinde virus [20] = test: Antiviral activity against Pichinde virus An 4763 infected Syrian golden hamster assessed as mean viral titer per 0.1 g of liver at 30 mg/kg, po twice daily for 7 days administered 4 hrs before viral-challenge measured on day 7 of viral infection; assay type: functional
Punta Toro virus [21] = test: Antiviral activity against 500 PFU Punta Toro virus Adames infected C57BL/6 mouse assessed as animals with detectable virus level in liver at 200 mg/kg, po twice daily administered 4 hrs before viral challenge measured on day 4 of viral infection; assay type: functional; method in brief: as §2
Punta Toro virus [22] = test: Antiviral activity against 500 PFU Punta Toro virus Adames infected C57BL/6 mouse assessed as mean serum ALT levels at 50 mg/kg, po twice daily administered 4 hrs before viral challenge measured on day 4 of viral infection; assay type: functional
Method in brief: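 C57BL/6 mice received subcutaneous PTV, then oral gavage twice daily for 5–7 days. T-705 was given in 0.4% CMC and ribavirin in saline. Five mice per group (10 placebo) were killed on day 3 or 4, and serum was collected. ALT activity was measured by kinetic assay. Three sham-infected mice set baselines.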

Punta Toro virus [23] = test: Antiviral activity against 500 PFU Punta Toro virus Adames infected C57BL/6 mouse assessed as mean viral titer per 0.1 mL of serum at 30 mg/kg, po twice daily administered 4 hrs before viral challenge measured on day 3 of viral infection; assay type: functional; method in brief: as §3
Pichinde virus [24] = test: Antiviral activity against Pichinde virus An 4763 infected Syrian golden hamster assessed as inhibition of liver damage at 50 mg/kg, po twice daily for 7 days administered 72 hrs post viral-challenge measured on day 7 of viral infection; assay type: functional, organism-based; set-up: dose 50 mg/kg
Punta Toro virus [25] = test: Antiviral activity against 500 PFU Punta Toro virus Adames infected C57BL/6 mouse assessed as animals with detectable virus level in serum at 75 mg/kg, po twice daily administered 4 hrs before viral challenge measured on day 4 of viral infection; assay type: functional; method in brief: as §2

## NC(=O)c1nc(F)cnc1O [FAVIPIRAVIR]
Punta Toro virus [1]
  Activity: Active
[2]
  EC50: 261 µM
Punta Toro virus [3]
  Activity: 0%
Pichinde virus [4]
  Activity: 22 days
Punta Toro virus [5]
  log10CCID50: <3.4
Pichinde virus [6]
  log10CCID50: 7.7
Pichinde virus [7]
  log10CCID50: <5.3
Punta Toro virus [8]
  Activity: 0%
Punta Toro virus [9]
  Activity: 5.4 days
Punta Toro virus [10]
  Activity: 100%
Punta Toro virus [11]
  log10CCID50: <2.8
Pichinde virus [12]
  Activity: 378 IU/L
Punta Toro virus [13]
  log10CCID50: 7.2
Pichinde virus [14]
  Activity: Active
La Crosse virus
  EC90: 7 µM
Punta Toro virus [15]
  log10CCID50: <4.1
Punta Toro virus [16]
  log10CCID50: <3.3
Punta Toro virus [17]
  Activity: Active
Punta Toro virus [18]
  Activity: 0%
Punta Toro virus [19]
  Activity: Active
Pichinde virus [20]
  log10CCID50: 6.4
Punta Toro virus [21]
  Activity: 0%
Punta Toro virus [22]
  Activity: 41 IU/L
Punta Toro virus [23]
  log10CCID50: <5.2

## NC(=O)c1ncn([C@@H]2O[C@H](CO)[C@@H](O)[C@H]2O)n1 [RIBAVIRIN]
Pichinde virus [24]
  Activity: Active
Punta Toro virus [25]
  Activity: 20%
